# Article PMC7388746 (Toxicon : official journal of the International Society on …, 2020)
# Positions of bridges follow the written chain, without caps; N, C: chain ends. Residues, ends and D or L forms follow the SMILES beside them.
# Assays:
# [1] = tested on: TRPV1; conditions: cited from earlier work
# [2] = tested on: TRPV1; conditions: animal studies, ref Kaszas et al., 2012, Lebovitz et al.; cited from earlier work
# [3] = target: T1, TRPV1 channels expressed in HEK293T cells (murine TRPV1, E571A, C-terminal eYFP) (Mus musculus, UniProt Q704Y3, E571A); assay: Patch-clamp activation of TRPV1, extracellular perfusion; assay type: cell-based
# [4] = tested on: TRPV2; assay: Whole-cell patch-clamp of TRPV2; assay type: cell-based; conditions: n = 4
# Summary of the method: (§1)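 Channels transiently expressed in HEK293T cells (DMEM, 10% FBS, 37 °C, 5% CO2; Lipofectamine 3000) and recorded 24–48 h after transfection. Whole-cell, ~4 MΩ pipettes, 60% series-resistance compensation. Bath and pipette: 130 mM NaCl, 10 mM glucose, 0.2 mM EDTA, 3 mM HEPES pH 7.2. Sampled 10 kHz, filtered 2.9 kHz, 22 °C, rapid gravity perfusion. Mean ± SEM.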
# [5] = tested on: TRPV3; assay: Whole-cell patch-clamp of TRPV3; assay type: cell-based; conditions: n = 4
# Summary of the method: as §1
# [6] = target: T1, TRPV1 channels expressed in HEK293T cells (murine TRPV1, E571A, C-terminal eYFP); assay: TRPV1 desensitization on prolonged application and recovery; assay type: cell-based; conditions: RhTx2 300 μM vs RhTx 10 μM
# [7] = target: T1, TRPV1 channels expressed in HEK293T cells (murine TRPV1, E571A, C-terminal eYFP); assay: Single-channel recording of TRPV1; assay type: cell-based; conditions: outside-out; 300 μM RhTx2, on first perfusion
# [8] = target: T1, TRPV1 channels expressed in HEK293T cells (murine TRPV1, E571A, C-terminal eYFP); assay: Inside-out patch-clamp of TRPV1, intracellular perfusion; assay type: cell-based
# T1 sequence (Q704Y3 whole entry E571A, the tested form may be a part): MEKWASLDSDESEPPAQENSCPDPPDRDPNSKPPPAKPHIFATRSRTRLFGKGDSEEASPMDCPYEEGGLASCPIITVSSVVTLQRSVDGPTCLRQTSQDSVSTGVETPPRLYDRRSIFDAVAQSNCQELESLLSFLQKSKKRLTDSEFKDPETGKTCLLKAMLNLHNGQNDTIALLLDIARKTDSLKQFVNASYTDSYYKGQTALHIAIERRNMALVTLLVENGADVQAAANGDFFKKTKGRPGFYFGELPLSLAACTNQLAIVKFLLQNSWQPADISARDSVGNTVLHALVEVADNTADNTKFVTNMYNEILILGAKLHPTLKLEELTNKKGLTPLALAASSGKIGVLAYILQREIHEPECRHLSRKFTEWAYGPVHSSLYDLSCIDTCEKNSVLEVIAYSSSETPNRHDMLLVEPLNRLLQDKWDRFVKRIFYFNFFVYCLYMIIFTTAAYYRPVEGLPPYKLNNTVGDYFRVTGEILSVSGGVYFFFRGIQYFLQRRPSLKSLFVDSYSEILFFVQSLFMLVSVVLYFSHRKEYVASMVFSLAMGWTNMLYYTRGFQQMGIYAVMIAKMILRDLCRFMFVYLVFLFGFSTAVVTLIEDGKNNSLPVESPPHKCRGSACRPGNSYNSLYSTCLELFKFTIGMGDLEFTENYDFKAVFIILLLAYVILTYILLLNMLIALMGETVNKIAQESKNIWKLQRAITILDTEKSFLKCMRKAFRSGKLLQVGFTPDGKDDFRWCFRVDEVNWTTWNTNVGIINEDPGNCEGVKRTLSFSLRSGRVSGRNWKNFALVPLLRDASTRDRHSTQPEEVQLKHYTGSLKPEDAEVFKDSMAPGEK
structure (smiles),measurement,setting,value
CCOC(=O)C1=C(c2ccccc2)NC(C)=C(C(=O)SCCOC)C1CC (stereo not drawn) [MRS1477],"TRPV1 allosteric modulation, literature (in words)","[1]; ref Kaszas et al., 2012, Lebovitz et al.",positively and allosterically modulate the ligand activation of TRPV1
same,"analgesic effect and side effects, literature (in words)",[2],analgesic effects without side effects such as hyperthermia
"CC[C@H](C)[C@H](NC(=O)[C@@H]1CSSC[C@@H]2NC(=O)[C@H]([C@@H](C)O)NC(=O)[C@H](C(C)C)NC(=O)CNC(=O)[C@H](CC(N)=O)NC(=O)[C@@H](NC(=O)[C@@H]3CCCN3C(=O)[C@H](CC(N)=O)NC(=O)[C@H](CC(N)=O)NC(=O)[C@H](CC(C)C)NC(=O)[C@H](Cc3ccc(O)cc3)NC(=O)[C@H](CCCCN)NC(=O)[C@H](CO)NC(=O)[C@@H](N)CC(N)=O)CSSC[C@H](NC(=O)[C@H](CCCNC(=N)N)NC(=O)[C@H](Cc3ccc(O)cc3)NC(=O)CNC(=O)[C@H](CO)NC(=O)[C@@H]3CCCN3C2=O)C(=O)N[C@@H](CO)C(=O)N[C@@H]([C@@H](C)CC)C(=O)N[C@@H](C(C)C)C(=O)N[C@@H](CC(=O)O)C(=O)N[C@@H](CCCCN)C(=O)N[C@@H](CCC(N)=O)C(=O)N1)C(=O)N[C@@H](CCCCN)C(=O)N[C@@H](CCCCN)C(=O)N[C@@H](CCC(=O)O)C(=O)O [RhTx2] (H-NSKYLNNPCNGVTCPSGYRCSIVDKQCIKKE-OH; disulfide 9-20, 14-27; N-terminus and C-terminus assumed)","change in EC50, RhTx2 vs RhTx (fold)","[3]; EC50 of RhTx2 relative to RhTx, apparent binding affinity much lower",~100 fold
same,selectivity (in words),"[3]; TRPV1 vs TRPV2 and TRPV3, whole-cell, n = 4 per channel",selective for TRPV1 channel
same,TRPV1 activation (in words),"[3]; perfused from extracellular side, whole-cell recording, HEK293T",robustly activated TRPV1
same,current activation in TRPV2 compared with TRPV1 (in words),[4],much smaller
same,current activation in TRPV3 compared with TRPV1 (in words),[5],much smaller
same,steady state open probability in the desensitized state (in words),[6],significantly lower than that of RhTx
same,initial single-channel opening (in words),[7],strong channel opening
"CC[C@H](C)[C@H](NC(=O)[C@@H]1CSSC[C@@H]2NC(=O)[C@H]([C@@H](C)O)NC(=O)[C@H](C(C)C)NC(=O)CNC(=O)[C@H](CC(N)=O)NC(=O)[C@@H](NC(=O)[C@@H]3CCCN3C(=O)[C@H](CC(N)=O)NC(=O)[C@H](CC(N)=O)NC(=O)[C@@H](N)CC(C)C)CSSC[C@H](NC(=O)[C@H](CCCNC(=N)N)NC(=O)[C@H](Cc3ccc(O)cc3)NC(=O)CNC(=O)[C@H](CO)NC(=O)[C@@H]3CCCN3C2=O)C(=O)N[C@@H](CO)C(=O)N[C@@H]([C@@H](C)CC)C(=O)N[C@@H](C(C)C)C(=O)N[C@@H](CC(=O)O)C(=O)N[C@@H](CCCCN)C(=O)N[C@@H](CCC(N)=O)C(=O)N1)C(=O)N[C@@H](CCCCN)C(=O)N[C@@H](CCCCN)C(=O)N[C@@H](CCC(=O)O)C(=O)O [RhTx] (H-LNNPCNGVTCPSGYRCSIVDKQCIKKE-OH; disulfide 5-16, 10-23; N-terminus and C-terminus assumed)","mechanism of TRPV1 desensitization, literature (in words)","[1]; ref Yang et al., 2015, Luo et al., 2019",mechanistically similar to the heat desensitization
same,"TRPV1 activation, literature (in words)","[1]; ref Yang et al., 2015",strongly activates TRPV1
same,"binding site on TRPV1, literature (in words)","[1]; ref Yang et al., 2015",binds to the outer pore region above the pore helix
COc1cc(CNC(=O)CCCC/C=C/C(C)C)ccc1O [capsaicin],TRPV1 activation by intracellular application (in words),[8],robustly activated
Oc1cc2c(cc1O)CN(C(=S)NCCc1ccc(Cl)cc1)CCC2 [capsazepine],block of RhTx2 activation of TRPV1 (in words),[3],cannot be blocked
same,"mode of inhibition vs capsaicin, literature (in words)","[1]; ref Cao et al., 2013, Yang et al., 2015",competitive inhibitor
